Assay outcomes: PubChem, several laboratories
An excerpt weighted towards active compounds, which were near 2.3% of everything screened.
Mcl1 Bid PPI = Mcl-1/Bid interaction inhibition | inhibition, % at 21.7 µM | 220,000 compounds, 0.97% hits | Q07820 | TR-FRET Mcl-1/Bid-Dy647 peptide binding, 1536-well;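 active = compounds that cut the binding signal by more than half at the single screening dose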;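 also: His-tagged Mcl-1 with europium anti-His antibody binding Bid BH3 peptide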
Target sequence (Q07820 whole entry, looked up): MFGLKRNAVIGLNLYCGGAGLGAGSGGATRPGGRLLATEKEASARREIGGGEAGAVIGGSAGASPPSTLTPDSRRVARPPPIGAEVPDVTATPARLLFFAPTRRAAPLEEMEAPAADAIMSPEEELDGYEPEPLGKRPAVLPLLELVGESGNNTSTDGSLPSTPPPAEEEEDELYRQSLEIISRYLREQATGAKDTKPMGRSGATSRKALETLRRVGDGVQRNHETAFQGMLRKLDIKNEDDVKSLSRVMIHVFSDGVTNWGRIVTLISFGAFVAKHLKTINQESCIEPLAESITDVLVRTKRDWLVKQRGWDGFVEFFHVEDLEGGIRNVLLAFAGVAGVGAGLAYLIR
T cell HTS = T cell immune modulators affecting CD8 T cell-vesicle binding; 2C CD8+ T cell-vesicle binding, flow cytometry; hits give low values; response (vesicle binding), % at 7 µM; 330,000 compounds, 0.068% hits;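 active = response, share of CD8 T cells binding vesicles, and their 90th percentile fluorescence all below set limits, cut at about 80% in these data, passing the limit was not always enough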;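 also: values below 100% mean blocked vesicle binding to the CD8+ T cells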
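Incubation: binding step 1.5 h, 37 °C, antibody labelling 20 min, ice; system: murine 2C transgenic CD8+ T lymphocytes; technique: cytometric PE anti-B7-1 and Alexa647 anti-CD8 signals after 1% paraformaldehyde fixation; also added: QL9-charged Drosophila Ld/ICAM-1/B7-1 vesicles; control set: naked versus QL9-loaded vesicles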
Mcl1-Noxa inh = Mcl-1/Noxa interaction inhibition. inhibition, % at 21.7 µM. 220,000 compounds, 1.5% hits. TR-FRET Mcl-1/Noxa peptide binding, 2 h. Q07820. AID 1022;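 active = compounds that cut the protein-peptide binding signal by more than 50% relative to plate controls in a single-dose test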;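 also: His-tagged Mcl-1 with rhodamine Noxa BH3 peptide and terbium anti-His antibody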
DSG3 Ab inh = human desmoglein-3 autoantibody binding inhibition; P32926; DSG3-coupled beads, scFv-anti-DSG3-GFP binding, flow cytometry; hits give low values; binding (percent of control), % at 10 µM; 310,000 compounds, 0.48% hits;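 active = binding more than 3 SD below its plate's average and above zero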;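 also: hits lower antibody fragment binding to DSG3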
MCL1 BIM primary = inhibitors of human MCL1 binding to BIM-BH3 peptide; Q07820; GST-MCL1 / FITC-Bim-BH3 fluorescence polarization; inhibition, % at 10.9 µM; 320,000 compounds, 0.68% hits;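 active = inhibition above the mean inhibition of all tested compounds plus 3 SD, set per campaign, cut at about 40% in these data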;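 also: higher means more loss of mP so more displacement of Bim peptide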
Mcl-1 Bim block = disrupts Bim peptide binding to human Mcl-1; Q07820; 190,000 compounds, 0.1% hits; inhibition, % at 10 µM; Bead-based flow cytometry, Bim peptide-Mcl-1 binding; in the data active = inhibition above about 40%
A number is an active result; - = inactive; . = no result given.

SMILES	Mcl1 Bid PPI	T cell HTS	Mcl1-Noxa inh	DSG3 Ab inh	MCL1 BIM primary	Mcl-1 Bim block
Cc1ccc2nc(-c3ccc(NC(=O)CN4C(=O)c5ccccc5C4=O)cc3)sc2c1	-	-	-	-	-	-
CCCc1nc2oc3cc(OC)ccc3c(=O)c2c(=O)n1CCc1ccccc1	69.1	-	-	-	-	.
CC(C)[C@@H](COc1ccccc1)N1CCN(Cc2ccccc2)CCC1=O	.	-	.	-	-	.
CCOc1ccc(C2C=C(c3ccccc3)Nc3ncnn32)cc1 (centres undefined)	-	-	-	.	46	-
CC(=O)NC(Cc1ccccc1)C(=O)Oc1ccc2ccccc2c1 (centres undefined)	.	.	.	-	.	.
COc1cc(OC)cc(N(C(=O)C2COc3ccccc3O2)C(C(=O)NC2CCCCC2)c2ccc(O)cc2)c1 (centres undefined)	-	-	-	76.0	-	-
O=C(/C=C/c1cccs1)NNC(=O)c1ccccc1	.	31	.	-	-	.
COC(=O)c1ccc(CNC(=O)COC(=O)C2CC3C=CC2C3)cc1 (centres undefined)	-	-	-	-	-	-
Cc1nc(Cl)c(C(=O)NC(=O)NCc2ccccc2)c(C)c1Cl	-	0.0	-	-	-	-
CCCCN(CC)CCCNC(=O)c1cn(CC)c2ccc(S(=O)(=O)N3CCc4ccccc4C3)cc2c1=O	-	-	-	-	-	-
O=C1NC(=S)S/C1=C\c1ccc(SCc2ccco2)o1	62	-	98	-	75	-
Cc1cccc(C(=O)Nc2ccc3c(c2)ncn3C)c1	.	-	.	-	-	.
CCN(CC)c1ccc(NC(=O)CCCCCN2C(=O)c3ccccc3C2=O)cc1	-	-	63	.	-	-
C=CCN1C(c2ccccc2)=CS/C1=C(/C#N)c1nnc(N2CCOCC2)n1-c1ccccc1	-	-	-	-	-	-
Cc1ccccc1CSc1nnc(NC(=O)Cc2cccs2)s1	-	-	66	-	-	-
C=CCOC(=O)C1=C(C)NC(=S)NC1/C=C/c1ccccc1 (centres undefined)	-	-	-	-	-	-
O=[N+]([O-])c1cc([N+](=O)[O-])c2cccnc2c1Oc1ccccc1O	-	-	92.5	-	-	-
CCC(=O)N1CCc2cc(S(=O)(=O)N(C)c3ccc(Br)cc3)ccc21	.	.	.	72.8	.	.
CC(=O)Nc1ccc(-c2csc(NC(=O)c3ccc(C)o3)n2)cc1	-	-	.	-	-	-
CN1C(=O)N(C)c2cccc3cccc1c23	.	-	.	-	-	.
COc1cc(C(=O)OCC(=O)NCc2ccc(F)cc2)ccc1OCC(C)C	.	-	.	-	-	.
CC(=O)SC(C[N+](=O)[O-])c1cn(C(C)=O)c2ccccc12 (centres undefined)	-	-	59	-	-	-
COc1ccc2nc(N3C(=O)/C(=C/c4ccc(Cl)cc4)NC3=S)sc2c1	88	.	87	-	.	-
CCOCCCNC(=S)N1CCC(C(=O)c2ccc3c(c2)OCCO3)CC1	-	-	72.2	-	-	-
Cc1cccc(N(CC(=O)NC2CCCC2)C(=O)c2cc3cc4cccc(C)c4nc3s2)c1C	67	-	-	-	-	-
SMILES	Mcl1 Bid PPI	T cell HTS	Mcl1-Noxa inh	DSG3 Ab inh	MCL1 BIM primary	Mcl-1 Bim block
CC(C)c1ccc(CNNC(=O)c2ccccc2)cc1	.	-	.	-	-	.
COc1ccc(OC)c(/C=C/c2[nH]c(=O)[nH]c(=O)c2[N+](=O)[O-])c1	.	.	.	-	.	.
O=C(NCCOc1ccccc1)C1Nc2ccc(OC(F)(F)F)cc2C2C=CCC12 (centres undefined)	.	-	.	-	-	.
CC(C)CCC(CCN1CCCC1)c1ccc2c(c1)OCO2 (centres undefined)	-	-	75.1	-	-	.
O=S(=O)(c1ccc2ccccc2c1)N1CCN(c2ccc(O)cc2)CC1	.	-	.	.	.	.
O=C(Nc1cccc(F)c1)Nc1ccnn1C1CCN(C(=O)CCN2CCCO2)CC1	.	-	.	0.6	-	.
CCCCn1c(N)c(N(CC(C)C)C(=O)c2ccc(C)c(S(=O)(=O)N3CCCCC3)c2)c(=O)[nH]c1=O	.	-	.	-	-	.
CN(C)CCNc1nc2c(c(=O)[nH]c(=O)n2C)n1CCOc1ccccc1	.	-	.	81	-	.
C=CCn1c(SCC(=O)c2ccc(O)c(O)c2)nnc1-c1cccc(Cl)c1	.	-	.	-	-	.
O=C1N[C@H]2CC=C[C@H]2N(Cc2cccs2)c2ccccc21	.	.	.	-	.	.
CC(C)c1ccc(N(CC(=O)NCc2ccco2)C(=O)CCC(=O)Nc2nccs2)cc1	.	-	.	-38.6	-	.
O=C1NN=C2CCCCCCC12 (centres undefined)	.	.	.	-	.	.
Cc1ccccc1N1CCN(CCN2C(=O)CC(=C3c4ccccc4-c4ccccc43)C2=O)CC1	.	-	.	88	-	.
O=C(c1ccc(Cl)cc1)[C@@H]1[C@@H]2C(=O)N(c3ccccc3)C(=O)[C@@H]2C2c3ccccc3C=NN21 (some centres undefined)	-	-	-	77.9	-	-
N=c1c[n+](N2CCOCC2)[n-]o1	56	-	-	-	-	-
CC1CCc2[nH]c3ccc(C(=O)N4CCCC(C(F)(F)F)C4)cc3c2C1 (centres undefined)	.	-	.	-	-	.
Cc1nn(CC(=O)NC2CCCCC2)c(C)c1[N+](=O)[O-]	.	.	.	-	.	.
COc1ccc2cc3c(N)c(C(=O)NCc4ccco4)sc3nc2c1	-	-	63.4	-	-	-
O=c1cc(C(O)C[N+](=O)[O-])occ1OCc1ccccc1 (centres undefined)	.	-	.	-	-	.
Cc1nn2c3ccccc3n(C)c2nc1=O	-	-	-	-	-	-
Clc1ccc(OCCCNCc2ccccc2)c(Br)c1	70.3	-	-	-	-	-
COc1ccc(N)c2c1OCCC2=O	-	-	57.1	-	-	-
O=C(Nc1nnc(-c2ccco2)s1)C1CCCCC1	55.9	-	-	-	-	-
O=C(NCCc1ccccc1)C1CCN(c2ncccn2)CC1	-	-	-	89	-	-
COc1cc(/C=N/N=C2/C(=O)Nc3ccccc32)ccc1O	-	-	-	-	-	-
Cn1c2ccccc2c2cc(C(=O)NNC(=O)CCl)sc21	-	-	60	-	-	-
CCOC(=O)c1c(NS(=O)(=O)Cc2ccccc2)sc2c1CCCC2	-	-	-	-	-	-
CCn1c(=O)n(CC)c2cc(N3CCCC3)c(NC(=O)c3c(F)cccc3F)cc21	.	-	.	-	-	.
COc1ccc(/C=C2\SC(=S)N(CCC(=O)NC3=NCCS3)C2=O)cc1OC	-	-	56	-	-	-
